Measurements reported in ChEMBL document CHEMBL4359917, “Design, synthesis, and biological evaluation of novel benzodiazepine derivatives as anticancer agents through inhibition of tubulin polymerization in vitro and in vivo” (Eur J Med Chem, 2019).

Tests used:
MDA-MB-231 = assay: Antiproliferative activity against human MDA-MB-231 cells assessed as cell growth inhibition measured after 48 hrs by MTT assay; type: functional, cell-based; conditions: MDA-MB-231, 48 h
Outline: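 Cancer cell lines exposed to compounds for 48 h; viability read by MTT assay. IC50 reported as mean ± SD from at least three independent experiments.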

Tubulin (Sus scrofa) = Tubulin (Sus scrofa) (UniProt P02554+P02550); assay: (§1) Inhibition of porcine brain tubulin polymerization assessed as decrease in fluorescence intensity measured every 60 sec for 90 mins in presence of GTP by DAPI staining based fluorescence assay
Tubulin (Sus scrofa), sequence (P02550 whole entry, looked up): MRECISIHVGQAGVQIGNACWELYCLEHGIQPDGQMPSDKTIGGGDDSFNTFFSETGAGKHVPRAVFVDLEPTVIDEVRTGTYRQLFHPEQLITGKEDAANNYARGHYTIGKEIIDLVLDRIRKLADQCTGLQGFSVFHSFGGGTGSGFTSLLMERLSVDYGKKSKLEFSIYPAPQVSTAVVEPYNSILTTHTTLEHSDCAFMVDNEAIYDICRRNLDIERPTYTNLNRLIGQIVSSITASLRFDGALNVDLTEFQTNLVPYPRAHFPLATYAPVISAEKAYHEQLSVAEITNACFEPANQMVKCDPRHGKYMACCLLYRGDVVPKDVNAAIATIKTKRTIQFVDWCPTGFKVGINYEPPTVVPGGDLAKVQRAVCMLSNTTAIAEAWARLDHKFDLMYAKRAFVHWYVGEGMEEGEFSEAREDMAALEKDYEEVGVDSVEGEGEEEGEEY
Tubulin (Sus scrofa), sequence (P02554 whole entry, looked up): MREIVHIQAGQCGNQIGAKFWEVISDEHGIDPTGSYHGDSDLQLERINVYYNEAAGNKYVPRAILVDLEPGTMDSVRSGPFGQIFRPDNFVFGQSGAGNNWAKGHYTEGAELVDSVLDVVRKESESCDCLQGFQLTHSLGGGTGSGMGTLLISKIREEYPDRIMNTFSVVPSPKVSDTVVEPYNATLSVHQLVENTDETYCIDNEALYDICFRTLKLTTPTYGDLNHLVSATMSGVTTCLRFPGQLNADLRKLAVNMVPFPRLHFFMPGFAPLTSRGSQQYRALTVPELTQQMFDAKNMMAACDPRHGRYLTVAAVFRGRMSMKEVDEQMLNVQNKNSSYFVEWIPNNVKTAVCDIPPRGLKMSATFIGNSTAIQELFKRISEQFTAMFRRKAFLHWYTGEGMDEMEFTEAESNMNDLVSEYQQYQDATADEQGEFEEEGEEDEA
Outline: (§2)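 Purified unpolymerised tubulin in reaction buffer incubated at 37 °C without or with compound at 0.75-7.5 µM. Polymerisation was followed as a rise in fluorescence intensity, and IC50 was derived. Performed three times.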

Tubulin = Tubulin (Sus scrofa, UniProt P02554+P02550); assay: as §1; outline: as §2
A549 [1] = assay: Cell cycle arrest in human A549 cells assessed as increase in cell accumulation at G2/M phase at 1 to 10 nM by RNase/propidium iodide staining based flow cytometry analysis; type: functional; conditions: TDE = time-dependent effect
A549 [2] = assay: Induction of apoptosis in human A549 cells assessed as necrotic cells at 1 nM after 24 hrs by annexin V-FITC/propidium iodide staining based flow cytometry (reference value: 0.03 %); type: functional
Outline: (§3)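 A549 cells treated at 1, 5 or 10 nM for 24 or 48 h, then analysed by flow cytometry. Quadrants: upper left necrotic, upper right late apoptotic, bottom left live, bottom right early apoptotic. Three experiments; representative results shown.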

A549 [3] = assay: Induction of apoptosis in human A549 cells assessed as live cells at 10 nM after 24 hrs by annexin V-FITC/propidium iodide staining based flow cytometry (reference value: 99.75 %); type: functional; outline: as §3
A549 [4] = assay: Induction of apoptosis in human A549 cells assessed as early apoptotic cells at 1 nM after 48 hrs by annexin V-FITC/propidium iodide staining based flow cytometry (reference value: 0.19 %); type: functional; outline: as §3
A549 [5] = assay: Induction of apoptosis in human A549 cells assessed as live cells at 10 nM after 48 hrs by annexin V-FITC/propidium iodide staining based flow cytometry (reference value: 99.75 %); type: functional; outline: as §3
A549 [6] = assay: Induction of apoptosis in human A549 cells assessed as necrotic cells at 10 nM after 48 hrs by annexin V-FITC/propidium iodide staining based flow cytometry (reference value: 0.03 %); type: functional; outline: as §3
[7] = Metabolic stability in Sprague-Dawley rat liver microsomes assessed as parent compound remaining after 120 mins in presence of NADPH by HPLC-UV-MS analysis; type: ADME, Microsome; conditions: read-out: Stability
Outline: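 Compound incubated with rat liver microsomes in buffer containing an NADPH regenerating system. Percentage of parent remaining was determined at time points up to 180 min, and half-life was derived.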

SMILES: COc1ccc2c(c1O)NC(=O)CN=C2c1cc(OC)c(OC)c([Se]C)c1
- IC50 (MDA-MB-231): 15.5 nM
- inhibition (Tubulin (Sus scrofa)): Dose-dependent effect
- IC50 (Tubulin): 1650 nM
- Activity (A549 [1]): Tde
- Activity (A549 [2]): 0.04%
- Activity (A549 [3]): 76.72%
- Activity (A549 [4]): 13.64%
- Activity (A549 [5]): 11.84%
- Activity (A549 [6]): 3.61%
- remaining at 2 h [7]: 66.1%
